For data set [1], the system named is Mus musculus. Kind of data set: Effect of compound on total white blood cell count in BDG1 male mice, after intraperitoneal administration at a dose of 51 mg/kg on day 5. Type of data set: functional. In outline:
(§1)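 Single ip dose given on day 0 to BDG₁ male mice. Total white blood cell count measured on days 3, 5 and 7, expressed as % change from control. Highest dose was at the LD₅₀, or at twice the optimal dose where so footnoted. Significance reported at p ≤ 0.05 and p ≤ 0.01. D marks death of one or more mice.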

The test system of data set [2] is Mus musculus. Kind of data set: Effect of compound on total white blood cell count in BDG1 male mice, after intraperitoneal administration at a dose of 68.0 mg/kg on day 7. Type of data set: functional. In outline: as §1
The test system of data set [3] is Mus musculus. Kind of data set: Effect of compound on total white blood cell count in BDG1 male mice, after intraperitoneal administration at a dose of 68.0 mg/kg on day 3. It is filed as functional. In outline:
as §1

Data set [4] deals with Mus musculus. Nature of the data set: Effect of compound on total white blood cell count in BDG1 male mice, after intraperitoneal administration at a dose of 51 mg/kg on day 7. Type of data set: functional. A digest of the protocol:
as §1

The subject of data set [5] is Mus musculus. Kind of data set: Antitumor activity against P-388 murine leukemia cells in CDF1 female mice after intraperitoneal administration at the specified optimal dose of 12.8 mg/kg. Type of data set: functional.
Data set [6] concerns Mus musculus. Kind of data set: Effect of compound on total white blood cell count in BDG1 male mice, after intraperitoneal administration at a dose of 68.0 mg/kg on day 5. It is filed as functional. A digest of the protocol:
as §1

The subject of data set [7] is Mus musculus. Kind of data set: Effect of compound on total white blood cell count in BDG1 male mice, after intraperitoneal administration at a dose of 51 mg/kg on day 3. Type of data set: functional. A digest of the protocol:
as §1

A short description of data set [8]: Therapeutic ratio is expressed as ratio of optimal dose and minimum effective dose. Type of data set: ADME. The conditions noted are these: mouse; read-out: TR. In outline: (§2)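 10⁶ P-388 ascites cells implanted ip in CDF₁ female mice. Six mice per dose, 10 saline-injected controls, and a concurrent mitomycin C reference group. %T/C = median survival time of treated/control × 100. MED is the lowest dose giving %T/C > 125. Therapeutic ratio = optimal dose/MED.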

Data set [9] concerns Mus musculus. Kind of data set: Effect of compound on total white blood cell count in BDG1 male mice, after intraperitoneal administration at a dose of 1.7 mg/kg on day 3. Type of data set: functional. A digest of the protocol:
(§3)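 BDG₁ male mice received a single ip dose on day 0. The dose series topped out at the LD₅₀ level, or at twice the optimal dose for some agents. Total white blood cell count was taken on days 3, 5 and 7 and expressed as % change from untreated controls. Significance was set at p ≤ 0.05 or p ≤ 0.01.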

In data set [10] the test system is Mus musculus. Nature of the data set: Effect of compound on total white blood cell count in BDG1 male mice, after intraperitoneal administration at a dose of 1.7 mg/kg on day 5. It is filed as functional. A digest of the protocol:
as §3

The species named for data set [11] is Mus musculus. Kind of data set: Half-wave potential produced by the compound at their optimal dose. Type of data set: functional. Further details: unit not given here.
The test system of data set [12] is Mus musculus. Kind of data set: Antitumor activity against P-388 murine leukemia cells in CDF1 female mice after intraperitoneal administration at the specified optimal dose of 3.2 mg/kg. Type of data set: functional.
The test system of data set [13] is Mus musculus. Kind of data set: Effect of compound on total white blood cell count in BDG1 male mice, after intraperitoneal administration at a dose of 1.7 mg/kg on day 7. Type of data set: functional. A digest of the protocol: as §3
The test system of data set [14] is Mus musculus. Nature of the data set: Effect of compound on total white blood cell count in BDG1 male mice, after intraperitoneal administration at a dose of 1.3 mg/kg on day 7. Type of data set: functional. In outline:
as §3

The test system of data set [15] is Mus musculus. Kind of data set: Effect of compound on total white blood cell count in BDG1 male mice, after intraperitoneal administration at a dose of 1.3 mg/kg on day 3. Type of data set: functional. In outline:
as §3

For data set [16], the system named is Mus musculus. Nature of the data set: Effect of compound on total white blood cell count in BDG1 male mice, after intraperitoneal administration at a dose of 0.96 mg/kg on day 3. Type of data set: functional. A digest of the protocol:
as §3

The subject of data set [17] is Mus musculus. Nature of the data set: Effect of compound on total white blood cell count in BDG1 male mice, after intraperitoneal administration at a dose of 1.3 mg/kg on day 5. It is filed as functional. In outline:
as §3

Data set [18] has as its system Mus musculus. Kind of data set: Minimum effective dose that show activity against P-388 murine leukemia cells in CDF1 female mice, after intraperitoneal administration (optimal dose is 3.2 mg/kg). Type of data set: functional. The conditions noted are these: P388, ip, read-out: MED. In outline:
as §2

Data set [19] is filed under the species Mus musculus. Nature of the data set: Degree of leukopenia produced by compound is assessed form Percent change in white cells on days 5. It is filed as functional. In outline: as §3
Data set [20] has as its system Mus musculus. Kind of data set: Effect of compound on total white blood cell count in BDG1 male mice, after intraperitoneal administration at a dose of 0.96 mg/kg on day 7. It is filed as functional. In outline: as §3
The subject of data set [21] is Mus musculus. Nature of the data set: Effect of compound on total white blood cell count in BDG1 male mice, after intraperitoneal administration at a dose of 0.96 mg/kg on day 5. It is filed as functional. In outline: as §3
Data set [22] deals with Mus musculus. Nature of the data set: Effect of compound on total white blood cell count in BDG1 male mice, after intraperitoneal administration at a dose of 4.22 mg/kg on day 5. Type of data set: functional.
In data set [23] the test system is Mus musculus. Nature of the data set: Number of tumored survivors, 45 days after administration of compound at a dose of 8 mg/kg/day in mice. Type of data set: functional.
Data set [24] relates to Mus musculus. Nature of the data set: Effect of compound on total white blood cell count in BDG1 male mice, after intraperitoneal administration at a dose of 3.16 mg/kg on day 7. It is filed as functional.
For data set [25], the system named is Mus musculus. Nature of the data set: Activity of compound dose of 0.5 mg/kg/day against Murine B-16 Melanocarcinoma in mice. Type of data set: functional.
For data set [26], the system named is Mus musculus. Kind of data set: Activity of compound dose of 4 mg/kg/day against Murine B-16 Melanocarcinoma in mice. It is filed as functional.
The subject of data set [27] is Mus musculus. Nature of the data set: Effect of compound on total white blood cell count in BDG1 male mice, after intraperitoneal administration at a dose of 7.5 mg/kg on day 5. It is filed as functional.
Data set [28] concerns Mus musculus. Kind of data set: Effect of compound on total white blood cell count in BDG1 male mice, after intraperitoneal administration at a dose of 5.63 mg/kg on day 7. It is filed as functional.
The test system of data set [29] is Mus musculus. Kind of data set: Effect of compound on total white blood cell count in BDG1 male mice, after intraperitoneal administration at a dose of 3.16 mg/kg on day 5. Type of data set: functional.
For data set [30], the system named is Mus musculus. Kind of data set: Effect of compound on total white blood cell count in BDG1 male mice, after intraperitoneal administration at a dose of 4.22 mg/kg on day 7. Type of data set: functional.
The species entered for data set [31] is Mus musculus. Nature of the data set: Degree of leukopenia produced by compound is assessed form Percent change in white cells on day 3. Type of data set: functional. In outline: as §3
For data set [32], the system named is Mus musculus. Nature of the data set: Effect of compound on total white blood cell count in BDG1 male mice, after intraperitoneal administration at a dose of 5.63 mg/kg on day 5. Type of data set: functional.
Data set [33] concerns Mus musculus. Kind of data set: Effect of compound on total white blood cell count in BDG1 male mice, after intraperitoneal administration at a dose of 7.5 mg/kg on day 7. It is filed as functional.
The subject of data set [34] is Mus musculus. Kind of data set: Number of cured survivors, 45 days after administration of compound at a dose of 1 mg/kg/day in mice. Type of data set: functional.
Data set [35] deals with Mus musculus. Nature of the data set: Effect of compound on total white blood cell count in BDG1 male mice, after intraperitoneal administration at a dose of 4.22 mg/kg on day 3. It is filed as functional.
For data set [36], the system named is Mus musculus. Nature of the data set: Effect of compound on total white blood cell count in BDG1 male mice, after intraperitoneal administration at a dose of 7.5 mg/kg on day 3. It is filed as functional.
Data set [37] has as its system Mus musculus. Kind of data set: Activity of compound dose of 8 mg/kg/day against Murine B-16 Melanocarcinoma in mice. It is filed as functional.
Data set [38] deals with Mus musculus. Kind of data set: Effect of compound on total white blood cell count in BDG1 male mice, after intraperitoneal administration at a dose of 3.16 mg/kg on day 3. Type of data set: functional.
Data set [39] relates to Mus musculus. Nature of the data set: Number of tumored survivors, 45 days after administration of compound at a dose of 1 mg/kg/day in mice. It is filed as functional.
In data set [40] the test system is Mus musculus. Nature of the data set: Effect of compound on total white blood cell count in BDG1 male mice, after intraperitoneal administration at a dose of 5.63 mg/kg on day 3. Type of data set: functional.
For data set [41], the system named is Mus musculus. Nature of the data set: Activity of compound dose of 1 mg/kg/day against Murine B-16 Melanocarcinoma in mice. It is filed as functional.
In data set [42] the test system is Mus musculus. Nature of the data set: Activity of compound dose of 2 mg/kg/day against Murine B-16 Melanocarcinoma in mice. Type of data set: functional.

For `COC12[C@@H]3N[C@@H]3CN1C1=C(C(=O)C(NCCCl)=C(C)C1=O)[C@@H]2COC(N)=O` (stereo partly specified), the Change in the data set with Mus musculus [1] was -61%; in the data set on Mus musculus [2], -35%; in the data set on Mus musculus [3], -71%; in the data set on Mus musculus [4], -23%; with Mus musculus [6], -63%; in the data set with Mus musculus [7] it was -55%. Further, in the data set with Mus musculus [5], the T/C is on record as 190%. The selectivity ratio in [8] is 8.

As for `COC1=C(C)C(=O)C2=C(C1=O)[C@@H](COC(N)=O)[C@@]1(OC)[C@H]3N[C@H]3CN21` [MITOMYCIN A], the Change is reported as -28% in the data set with Mus musculus [9]; -24% in the data set with Mus musculus [10]; 5% in the data set on Mus musculus [13]; -9% in the data set with Mus musculus [14]; -12% in the data set with Mus musculus [15]; -11% in the data set on Mus musculus [16]. For the same compound, the Change with Mus musculus [17] is -15%; in the data set filed under Mus musculus [19], -2%; with Mus musculus [20], 4%; in the data set with Mus musculus [21], -25%. Moreover, the E1/2 in the data set filed under Mus musculus [11] was -0.21. Moreover, in the data set with Mus musculus [12], the T/C was determined as 180%. Further, in the data set on Mus musculus [18], the minimal effective dose is 0.05 mg/kg. For the same compound, in data set [8], the selectivity ratio was 64.

In the case of `CO[C@@]12[C@H](COC(N)=O)C3=C(C(=O)C(C)=C(N)C3=O)N1C[C@@H]1N[C@@H]12` [MITOMYCIN], the Change with Mus musculus [22] is on record as -53%; in the data set on Mus musculus [24], -38%; with Mus musculus [27], -67%; in the data set with Mus musculus [28], -26%; in the data set on Mus musculus [29], -42%; in the data set with Mus musculus [30] it was -1%. Besides, the Change in the data set listed under Mus musculus [31] is -42%; in the data set with Mus musculus [32] it was -58%; in the data set with Mus musculus [33], -53%; in the data set on Mus musculus [35], -55%; in the data set with Mus musculus [36], -58%; in the data set on Mus musculus [38], -48%. Also, the Change with Mus musculus [40] is reported as -57%. In addition, the Survivors in the data set on Mus musculus [23], in the data set with Mus musculus [34] and with Mus musculus [39] was 1 throughout. The same compound yielded an E1/2 in the data set listed under Mus musculus [11] of -0.45. The T/C was determined as 122% in the data set on Mus musculus [25]; 193% in the data set with Mus musculus [26]; 178% with Mus musculus [12]; 164% with Mus musculus [37]; 136% with Mus musculus [41]; 159% in the data set on Mus musculus [42]. Also, the minimal effective dose in the data set with Mus musculus [18] came to 0.2 mg/kg.

Broadly, the T/C is the result in the treated group divided by that in the control group, in per cent.
